# Source: PubChem BioAssay (several laboratories)
# PKA-R2B act = activators of human PKA-R2B complex. activation, % at 11.4 µM. hit rate 0.079% among 340,000. P22694+P31323. AID 504700. PKA-R2B holoenzyme dissociation, Cy5-IP20 fluorescence polarization; R2B truncated from residue 108, S112A mutant; 0% DMSO only, 100% 113 µM cGMP;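 active = activation above a cutoff set at the mean over all compounds plus 3 SD, cut at about 18% in these data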;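 also: higher means more holoenzyme dissociation and a rise in polarization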
# PKA-R1A act = PKA-R1A complex activation; activation, % at 11.4 µM; hit rate 0.083% among 340,000; AID 504707; PKA-R1A dissociation, Cy5-IP20 fluorescence polarization; scaled: DMSO 0%, 113 µM cGMP 100%; P00514+P68181;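 active = percent activation above the mean of all tested compounds plus 3 SD, cut at about 19% in these data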;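 also: higher means more PKAc released from R1A so a rise in polarization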
# DDE Tn6 FP inh = DD(E)-Tn6 binding inhibition, primary FP screen; P02675; Fibrin DD(E) TRITC-Tn6 fluorescence polarization displacement; inhibition, % at 8.3 µM; hit rate 0.21% among 370,000; AID 720509;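 active = inhibition above a per-campaign cutoff: mean of compounds within control limits plus 3 SD, cut at about 15% in these data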;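 also: 0% = median of all compound wells on the plate and 100% = blocking peptide control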
# Tn7 DDE FP = disrupts Tn7 cyclic peptide binding to fibrin D-Dimer-E complex. P02675. FP displacement of FITC-Tn7 peptide from fibrin DD(E); 0% = median of compound wells per plate. inhibition, % at 8.3 µM. hit rate 0.13% among 370,000. AID 720508;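 active = inhibition above the mean of compounds falling within the control limits plus 3 SD of them, cut at about 14% in these data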;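 also: 0% = plate median of compound wells and 100% = 10 µM Aha-Tn7 peptide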
#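 Assay system: Human clot-derived fibrin DD(E) complex | Buffer or medium: Tris/NaCl/CaCl2 buffer, pH 7.8 | Repeats: One replicate per compound | Benchmarks: Aha-Tn7 high control | Measure: % inhibition scaled between sample-field median and high-control FP | Schedule: 10 min plus 3 h, room temperature | Signal: Fluorescence polarization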
# Neddylation inh = cullin neddylation inhibition | hit rate 0.58% among 360,000 | P61081+Q13564 | AID 651699 | inhibition, % at 25 µM | TR-FRET cullin neddylation, biochemical; in the data active = inhibition above about 36%
# Target sequence (P61081 whole entry, looked up): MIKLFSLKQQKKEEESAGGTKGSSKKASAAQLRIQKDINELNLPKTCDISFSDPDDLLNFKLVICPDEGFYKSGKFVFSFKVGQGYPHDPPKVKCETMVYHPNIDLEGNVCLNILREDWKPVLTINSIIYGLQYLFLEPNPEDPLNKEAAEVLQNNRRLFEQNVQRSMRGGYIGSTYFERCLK
# Target sequence (Q13564 whole entry, looked up): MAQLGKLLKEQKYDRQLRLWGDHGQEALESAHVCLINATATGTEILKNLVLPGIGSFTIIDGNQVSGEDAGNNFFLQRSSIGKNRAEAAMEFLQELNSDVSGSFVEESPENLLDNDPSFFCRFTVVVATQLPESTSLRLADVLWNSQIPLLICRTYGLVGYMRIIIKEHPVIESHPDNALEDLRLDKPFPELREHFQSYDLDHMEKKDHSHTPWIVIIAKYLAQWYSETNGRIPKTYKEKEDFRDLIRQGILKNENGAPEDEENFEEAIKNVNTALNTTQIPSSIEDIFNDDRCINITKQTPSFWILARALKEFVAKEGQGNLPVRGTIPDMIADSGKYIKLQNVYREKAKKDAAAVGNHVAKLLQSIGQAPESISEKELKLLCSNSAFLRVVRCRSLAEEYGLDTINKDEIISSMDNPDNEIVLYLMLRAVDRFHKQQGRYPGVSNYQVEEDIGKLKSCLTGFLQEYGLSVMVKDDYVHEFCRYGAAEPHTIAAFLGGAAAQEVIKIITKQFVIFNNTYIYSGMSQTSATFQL
# Neddyl conf = cullin neddylation inhibition, confirmation; shares compounds with Neddylation inh; TR-FRET cullin neddylation biochemical assay; calls only at 25 µM; hit rate 13% among 1,800; AID 652217; in the data active = inhibition above about 40%;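 also: neddylation substrate is the cullin 1 ring ligase complex with SKP2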
# * hit, by the source's call; i = inactive; / = no result shown; + = active, no number; ! = not confirmed by another sample. In the library only some 1% were active in any assay of this set; here they are far more common.
SMILES,PKA-R2B act,PKA-R1A act,DDE Tn6 FP inh,Tn7 DDE FP,Neddylation inh,Neddyl conf
Cc1ccc(S(=O)(=O)c2n[nH]n3c2nc(=O)c2ccccc23)cc1,-7,-1,-3,-3,40*,i
Cc1c(C)n(CCCN(C)C)c2ncnc(Nc3ccccc3)c12,-7,-6,-6,2,42*,i
Nc1ccc(-c2cc3ccccc3c(=O)o2)cc1,10,0,-1,-1,46*,i
CC(C)(N[C@@H](Cc1ccccc1)C(=O)NCC(c1ccccc1)c1ccccc1)C(=O)NC1CCCCC1,/,/,7,1,/,/
C=Cc1ncc(OC)c2c1[nH]c1ccccc12,0,3,/,/,58*,/
O=C(Nc1ccc(F)cc1)OCc1cn(Cc2ccccc2C(F)(F)F)nn1,/,/,4,5,/,/
CCCOc1ccc(-c2cc(C(F)(F)F)c(C#N)c(SCC(=O)O)n2)cc1,-2,-8,-4,1,40*,i
N#Cc1nc(-c2ccccc2)oc1N1CCN(C(=O)c2ccco2)CC1,7,-4,5,1,42*,i
COc1ccc(C(C(=O)NCC2CCCO2)N(C(=O)CNC(=O)c2ccco2)c2ccccc2)cc1OC (stereo unspecified),4,7,-12,0,2,/
COc1cc(-c2cc(C(=O)Nc3ccc(S(N)(=O)=O)cc3)c3ccccc3n2)cc(OC)c1OC,-3,-6,-9,-1,/,/
COCCCNc1c2c3c(cccc3[nH]c1=O)C(=O)c1ccccc1-2,9,0,86*,6,i,/
O=C(N/N=C/c1cnc(N2CCCCC2)s1)c1ccc(Cl)cc1,-14,-4,-4,2,46*,+
CCOc1ccccc1C(=O)Nc1cc2c(cc1N1CCCC1)n(CC)c(=O)n2CC,0,2,-2,5,46*,i
CC(C)(C)NC(=O)NC(=O)COC(=O)c1ccc(OC(F)F)cc1,-10,-13,5,4,-3,/
O=C1C2CC3N1CCC31c3ccccc3-n3c1c2ccc3=O (stereo unspecified),-4,-3,9,2,45*,+
CCCCNC(=O)C1CCCN1C(=O)Nc1cccc(C)c1 (stereo unspecified),/,/,12,3,/,/
CC(C)(C)n1nnnc1C(c1cc2cc3c(cc2[nH]c1=O)OCCO3)N1CCSCC1 (stereo unspecified),-4,-3,5,4,47*,/
CC(OC(=O)/C=C/c1cccc(F)c1)C(=O)NC1CCCCC1C (stereo unspecified),1,6,-9,-6,0,/
COc1cc(/C=C/C(=O)NC(C)CCc2ccccc2)cc(OC)c1OC (stereo unspecified),1,-3,-2,-2,40*,i
CN(C)c1ccc(C=c2c3cc(O)ccc3n3c2cc(-c2ccccc2)[n+]3C)cc1,6,-5,-12,2,-88,/
CCOC(=O)C1=C(C)NC(C)=C(C(=O)OCC)C1C(=O)OCC(=O)NCCc1ccc(S(N)(=O)=O)cc1,4,6,-2,-11,42*,i
COCCCNC(=O)c1cccn2c(=O)c3cc4ccccc4cc3nc12,-8,-13,1,-6,40*,i
O=C(Nc1cccc2nsnc12)c1ccc2c(c1)OCO2,-10,-15,6,0,45*,+
CCCOc1ccc(-c2nc(C#N)c(N3CCN(CC)CC3)o2)cc1,6,14,-2,3,/,/
O=S1(=O)N=C(Oc2cccc3ccccc23)c2ccccc21,-11,-14,1,-1,42*,i
SMILES,PKA-R2B act,PKA-R1A act,DDE Tn6 FP inh,Tn7 DDE FP,Neddylation inh,Neddyl conf
Cc1cc2cc(CNC(=O)NC3CCCCC3)ccc2n1C,1,7,-1,-4,-136,/
CN(C)c1ccc(N=Nc2ccc(S(N)(=O)=O)cc2)cc1,1,9,6,-4,-40,/
COc1cccc(Nc2ccc(C(=O)O)cc2N)c1,11,-6,2,4,40*,/
COc1cc2cc(-c3ccc(OC)c(OC)c3C)nc(N)c2cc1OC,/,/,3,-6,38*,i
O=C(Cc1cn(Cc2ccccc2)c2ccccc12)Nc1ccc(Nc2cccnc2)c(Br)c1,/,/,0,5,/,/
O=S(=O)(c1cccs1)N1CN(Cc2ccc(F)cc2)c2nc3ccccc3nc21,-5,-6,2,12,8,/
CN1CCCCC(NC(=O)C23CC4CC(CC(C4)C2)C3)C1=O (stereo unspecified),/,/,7,4,/,/
COc1ccc(N2CCN(C(=O)C3CCN(S(=O)(=O)c4ccccc4)CC3)CC2)cc1,1,-4,4,-5,9,/
COc1ccc(CN2C(=O)[C@]3(NCCc4c3[nH]c3ccc(OC)cc43)c3cc(Br)ccc32)cc1,/,/,3,9,/,/
Nc1ccc2oc3ccccc3c2c1,-5,8,3,-1,42*,i
COC1(OC)N=C(N)C2(C#N)C(c3ccccc3)NC(C)=CC12C#N (stereo unspecified),4,-6,0,-8,/,/
O=c1c2ccccc2nnn1Cc1ccco1,/,/,8,2,/,/
CCC1CCCCN1C(=O)c1cc2c(=O)n3cccc(C)c3nc2s1 (stereo unspecified),13,8,/,/,56*,i
COc1ccc(CCN(C)C(=O)CN2C(=O)NC3(CCCCC3C)C2=O)cc1OC (stereo unspecified),-3,-8,-7,1,59*,i
O=C(Nc1ccc2nsnc2c1)C1CC1,-6,-9,-6,-2,56*,+
Cc1ccc(S(=O)(=O)Nc2nc3ccccc3nc2NCc2ccco2)cc1,-13,8,44*,2,20,/
CC(C)c1ccc(NC(=O)O[C@H]2CC[C@@]34CCCN3C(=O)CCC[C@H]4[C@H]2C)cc1,/,/,-3,-6,/,/
COc1ccc2nc(NC(=O)c3c(C)noc3C)sc2c1,-5,2,-4,3,33*,i
COc1ccc2cc3cc(C(=O)NCCCN4CCOCC4)oc3nc2c1,-12,-1,5,-1,/,/
CCc1ccccc1Cn1c(=O)oc2cccnc21,-12,13,-3,-3,48*,i
CN(Cc1ccccc1)C(=O)c1cccc(NC(=O)Cc2ccc(NC(=O)C3CCCN(S(=O)(=O)c4cccc([N+](=O)[O-])c4)C3)cc2)c1 (stereo unspecified),/,/,5,-4,/,/
